ChEMBL document CHEMBL1129338, “Inhibitors of acyl-CoA:cholesterol O-acyltransferase. synthesis and pharmacological activity of (+/-)-2-dodecyl-alpha-phenyl-N-(2,4,6-trimethoxyphenyl)-2H-tetrazole-5- acetamide and structurally related tetrazole amide derivatives” (J Med Chem, 1996)

Experiments:
[1] = biological target: T1, Sterol O-acyltransferase 1 (Rattus norvegicus, UniProt O70536); test: In vitro inhibitory activity against acyl coenzyme A:cholesterol acyltransferase 1 of liver microsomes isolated from cholesterol-fed rats.
T1 sequence (O70536 whole entry): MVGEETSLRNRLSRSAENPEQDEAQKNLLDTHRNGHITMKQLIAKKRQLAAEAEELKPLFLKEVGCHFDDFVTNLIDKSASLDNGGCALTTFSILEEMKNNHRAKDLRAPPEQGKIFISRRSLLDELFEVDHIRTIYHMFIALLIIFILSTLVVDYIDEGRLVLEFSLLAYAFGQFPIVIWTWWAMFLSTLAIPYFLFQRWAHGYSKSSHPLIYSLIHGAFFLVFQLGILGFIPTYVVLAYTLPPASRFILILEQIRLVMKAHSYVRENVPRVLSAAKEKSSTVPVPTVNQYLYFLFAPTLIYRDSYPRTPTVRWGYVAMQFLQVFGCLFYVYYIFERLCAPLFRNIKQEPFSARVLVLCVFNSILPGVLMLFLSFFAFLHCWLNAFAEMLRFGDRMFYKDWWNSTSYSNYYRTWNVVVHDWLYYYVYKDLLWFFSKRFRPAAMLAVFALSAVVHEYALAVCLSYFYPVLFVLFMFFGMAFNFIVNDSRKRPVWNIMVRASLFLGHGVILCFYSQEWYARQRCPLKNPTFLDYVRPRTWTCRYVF
Outline: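 ACAT inhibition was measured in hepatic microsomes isolated from cholesterol-fed rats. Each determination was run in triplicate, and IC50 was reported.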

[2] = biological target: T2, Sterol O-acyltransferase 1 (Mus musculus) (UniProt Q61263); test: In vitro inhibitory activity against acyl coenzyme A:cholesterol acyltransferase 1 in cell culture assay using murine IC-21 macrophages at 0.1 uM
T2 sequence (whole entry): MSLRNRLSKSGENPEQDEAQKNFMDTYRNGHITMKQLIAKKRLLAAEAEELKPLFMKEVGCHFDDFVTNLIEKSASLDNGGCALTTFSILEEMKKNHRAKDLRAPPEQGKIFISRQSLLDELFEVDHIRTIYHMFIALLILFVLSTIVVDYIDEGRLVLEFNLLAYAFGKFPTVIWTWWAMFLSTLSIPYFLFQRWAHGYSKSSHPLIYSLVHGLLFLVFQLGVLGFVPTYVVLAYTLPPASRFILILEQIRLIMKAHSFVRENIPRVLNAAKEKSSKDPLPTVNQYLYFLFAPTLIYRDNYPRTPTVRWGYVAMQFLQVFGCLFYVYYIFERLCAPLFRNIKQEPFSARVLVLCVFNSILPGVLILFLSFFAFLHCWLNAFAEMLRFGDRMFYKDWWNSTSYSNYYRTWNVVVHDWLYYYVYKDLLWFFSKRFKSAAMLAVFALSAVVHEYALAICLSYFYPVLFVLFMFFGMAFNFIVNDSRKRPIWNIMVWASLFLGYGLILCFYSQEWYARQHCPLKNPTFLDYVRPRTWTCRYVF
Outline: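 IC-21 mouse macrophages were preincubated 16 h in serum-free DMEM with 20 µM albumin and phosphatidylserine/cholesterol vesicles. The vesicles were sonicated in 150 mM NaCl, 5 mM MOPS, 1 mM EDTA, pH 7.4, and filter-sterilized. Medium was then replaced with serum-free DMEM containing the compound in DMSO at 0.1 µM. Percent inhibition was read, with cell protein measured by the Lowry method.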

[3] = test system: Rattus norvegicus; test: Percent change in total cholesterol (TC) in cholic acid (0.5%)-, cholesterol (1.5%) -, and peanut oil (5.5%)- fed rats at a dose 30 mg/kg.; format: functional
[4] = test system: Rattus norvegicus; test: Percent change in High Density Lipoproteins (HDL) in Chronic Cholesterol -Fed rat model at a dose 30 mg/kg; format: functional
Outline: (§1)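 Rats ate a high-fat, high-cholesterol diet for 14 days. During the second week they received the test compound daily by gavage at 30 mg/kg, in a carboxymethylcellulose/Tween-20 aqueous vehicle. Plasma lipids (total cholesterol, HDL-C, non-HDL-C) were read as percent change.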

[5] = test system: Rattus norvegicus; test: Percent change in non High Density Lipoproteins (HDL) in Chronic Cholesterol -Fed rat model at a dose 30 mg/kg
[6] = test system: Rattus norvegicus; test: % change in total cholesterol in Chronic Cholesterol-Fed rat model at dose 30 mg/kg; format: functional; outline: as §1
[7] = test system: Rattus norvegicus; test: In vitro percent decrease in cholesterol activity at 30 mg/kg in acute rat screen; format: functional; settings: in the assay text read “In vivo” for “In vitro”
Outline: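 Rats received a single gavage dose of 30 mg/kg, suspended in carboxymethylcellulose/Tween-20 in water, followed by one high-fat, high-cholesterol meal. The read-out was inhibition of the overnight rise in plasma total cholesterol, as percent change.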

Row | Compound | IC50 [1] | inhibition [2] | Change [3] | Change [4] | Change [5] | Change [6] | Decrease [7]
1 | CCCCCCCCn1nnc(C(C(=O)Nc2c(OC)cc(OC)cc2OC)c2ccccc2)n1 (stereo not drawn) | 270 nM | 13% | <39% | – | – | – | –
2 | CCCCCCCCCCCCn1nnc(C(C(=O)Nc2c(OC)cc(OC)cc2OC)c2ccc(-c3ccccc3)cc2)n1 (stereo not drawn) | 221 nM | 10% | <43% | – | – | – | –
3 | CCCCCCCCCCCCn1nnc(C(C(=O)Nc2ncccc2C)c2ccccc2)n1 (stereo not drawn) | 85 nM | 4% | <52% | – | – | – | –
4 | CCCCCCCCCCCCn1nnc(C(C(=O)NC(C)(C)C)c2ccccc2)n1 (stereo not drawn) | 3350 nM | 1% | 1% | – | – | – | –
5 | CCCCCCCCCCCCn1nnc(C(C#N)C(=O)Nc2c(C(C)C)cccc2C(C)C)n1 (stereo not drawn) | > 5000 nM | 7% | <75% | – | – | – | –
6 | CCCCCCCCCCCCCCCCn1nnc(C(C(=O)Nc2c(OC)cc(OC)cc2OC)c2ccccc2)n1 (stereo not drawn) | 53 nM | 55% | <47% | 16% | -9% | – | –
7 | CCCCCCCCCCCCn1nnc(C(C(=O)Nc2c(C(C)C)cccc2C(C)C)c2nnn[nH]2)n1 (stereo not drawn) | > 5000 nM | 8% | <37% | – | – | – | –
8 | CCCCCCCCCCCCn1nnc(C(C)(C)C(=O)Nc2c(OC)cc(OC)cc2OC)n1 | 33 nM | 34% | <69% | – | – | – | –
9 | CCCCCCCCCCCCn1nnc(C(C(=O)Nc2c(OC)cc(OC)cc2OC)c2ccc(F)cc2)n1 (stereo not drawn) | 36 nM | 46% | <68% | 12% | <53% | – | –
10 | CCCCCCCCCCCCn1nnc(C(C(=O)Nc2ccc3c(C)cc(C)nc3n2)c2ccccc2)n1 (stereo not drawn) | 1540 nM | 49% | 8% | – | – | – | –
11 | CCCCCCCCCCCCn1nnc(C(C(=O)NC2CC2)c2ccccc2)n1 (stereo not drawn) | 244 nM | 10% | <62% | – | – | – | –
12 | CCCCCCCCCCCCc1nnn(CC(=O)Nc2c(C(C)C)cccc2C(C)C)n1 | 6 nM | 95% | <68% | 165% | <81% | <72% | 68%
13 | CCCCCCCCCCCCn1nnc(C(C(=O)Nc2c(OC)cc(OC)cc2OC)c2ccc(N(C)C)cc2)n1 (stereo not drawn) | 659 nM | 0% | <62% | – | – | – | –
14 | CCCCCCCCCCCCn1nnc(C(C(=O)Nc2ccccc2)c2ccccc2)n1 (stereo not drawn) | 480 nM | 46% | 38% | – | – | – | –
15 | CCCCCCCCCCCCn1nnc(C(=O)Nc2c(C(C)C)cccc2C(C)C)n1 | 1060 nM | 33% | 23% | – | – | – | –
16 | CCCCCCCCCCCCn1nnc(C(C(=O)Nc2c(OC)cc(OC)cc2OC)c2ccccn2)n1 (stereo not drawn) | 59 nM | 23% | <60% | – | – | – | –

Row | Compound | IC50 [1] | inhibition [2] | Change [3] | Change [4] | Change [5] | Change [6] | Decrease [7]
17 | CCCCCCCCCCCCn1nnc(CCC(=O)Nc2c(C(C)C)cccc2C(C)C)n1 | 30 nM | 17% | <47% | – | – | – | –
18 | CCCCCCCCCCCCn1nnc(CCC(=O)Nc2c(OC)cc(OC)cc2OC)n1 | 480 nM | 9% | – | – | – | – | –
19 | CCCCCCCCCCCCn1nnc(C(C(=O)Nc2ccc(F)cc2F)c2ccccc2)n1 (stereo not drawn) | 31 nM | 1% | <70% | – | – | – | –
20 | CCCCCCCCCCCCn1nnc(C(C(=O)Nc2c(OC)cc(OC)cc2OC)c2ccc(OC)cc2)n1 (stereo not drawn) | 200 nM | 61% | <57% | – | – | – | –
21 | CCCCCCCCCCCCn1nnc(C(C(=O)Nc2c(C(C)C)cccc2C(C)C)c2ccccn2)n1 (stereo not drawn) | 26 nM | 24% | <64% | – | – | – | –
22 | CCCCCCCCCCCCn1nnc(C(C(=O)Nc2c(OC)cc(OC)cc2OC)C2CCCCC2)n1 (stereo not drawn) | 28 nM | 8% | <61% | – | – | – | –
23 | CCCCCCCCCCCCn1nnc(CC(=O)Nc2c(OC)cc(OC)cc2OC)n1 | 24 nM | 66% | <60% | – | – | – | –
24 | CCCCCCCCCCCCn1nnc(CC(=O)Nc2c(C(C)C)cccc2C(C)C)n1 | 5 nM | 91% | <64% | 82% | <63% | <42% | –
25 | CCCCCCCCCCCCn1nnc(C(C(=O)Nc2c(C)nn(C)c2C)c2ccccc2)n1 (stereo not drawn) | 13 nM | 66% | <62% | 28% | – | – | 66%
26 | CCCCCCCCCCCCn1nnc(C(C(=O)Nc2c(OC)ncnc2OC)c2ccccc2)n1 (stereo not drawn) | 13 nM | 39% | <56% | – | – | – | 66%
27 | CCCCCCCCCCCCc1nnn(CC(=O)Nc2c(OC)cc(OC)cc2OC)n1 | 56 nM | 61% | <69% | 3% | <46% | <44% | 69%
28 | CCCCCCCCCCCCn1nnc(C(C(=O)Nc2ccccn2)c2ccccc2)n1 (stereo not drawn) | 480 nM | 8% | 22% | – | – | – | –
29 | CCCCCCCCCCCCn1nnc(C(F)C(=O)Nc2c(OC)cc(OC)cc2OC)n1 (stereo not drawn) | 1760 nM | – | – | – | – | – | –
30 | CCCCCCCCCCCCn1nnc(C(C#N)C(=O)Nc2c(OC)cc(OC)cc2OC)n1 (stereo not drawn) | 13600 nM | 7% | <27% | – | – | – | –
31 | CCCCCCCCCCCCn1nnc(C2(C(=O)Nc3c(OC)cc(OC)cc3OC)CCCC2)n1 | 63 nM | 16% | <56% | – | – | – | –
